How the values were obtained:
[1] = Therapeutic index, ratio of IC50 for human Huh7.5 cells to EC50 for HCV; format: cell-based, Huh-7; conditions: read-out: Ratio IC50/EC50
Outline: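 TI was calculated as IC50/EC50. IC50 came from the 72 h Huh7.5 viability assay and EC50 from the 72 h JC1-Luc2A HCVcc luciferase infection assay.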

[2] = Cytotoxicity against human Huh7.5 cells after 72 hrs; format: cell-based; conditions: Huh-7, 72 h
Outline: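 Huh7.5 cells, derived from human hepatoma Huh7, were grown in DMEM with 10% heat-inactivated FBS and 1% nonessential amino acids. They were preseeded at 1 × 10^4 cells/well for 24 h, then given serial compound concentrations. Viable cells were measured after 72 h with the CellTiter 96 Aqueous One Solution kit. IC50 is the concentration inhibiting cell growth by 50%.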

[3] = system: Hepatitis C virus; assay: Antiviral activity against HCV expressing JC1-Luc2A infected in Huh7.5 cells assessed as inhibition of viral infection after 72 hrs by luciferase reporter gene assay; format: functional, organism-based, Hepacivirus hominis; conditions: Huh7.5, 72 h
Outline: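 Huh7.5 cells were preseeded at 1 × 10^4 cells/well for 24 h, then exposed to JC1-Luc2A reporter HCV (0.1 MOI) for 4 h. The inoculum was removed and the cells washed three times. Fresh medium with compounds was added. After 72 h, luciferase activity was read in cell lysates (Bright-Glo). EC50 is the concentration inhibiting HCVcc infection by 50%.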

In the case of `C=Cc1c(C)c(O)cc2c1CC[C@@H]1C(C)(C)[C@H](O)CC[C@@]21C` [SPRUCEANOL], the selectivity ratio [1] is reported as 10.5, the IC50 [2] is reported as 52.4 µM and the EC50 [3] is reported as 5 µM.
In the case of `COc1cc2c(cc1CO)C=C[C@@H]1C(C)(C)[C@@H](O)CC[C@@]21C`, the selectivity ratio [1] is reported as 4.9, the IC50 [2] is reported as 151 µM and the EC50 [3] is reported as 30.5 µM.
With `COc1cc2c(cc1C)C=C[C@@H]1C(C)(C)[C@H](O)CC[C@@]21C` the selectivity ratio [1] was 2.8, the IC50 [2] was 70 µM and the EC50 [3] was 24.9 µM.
For `COc1cc2c(cc1C)[C@H]1C[C@@H]3C(C)(C)[C@H](O)CC[C@@]23CO1`, the selectivity ratio [1] was 55.9, the IC50 [2] was 419 µM and the EC50 [3] was 7.5 µM.
`Cc1cc2c(cc1O)[C@]1(C)CC[C@H](O)C(C)(C)[C@H]1CC2` showed a selectivity ratio [1] of 4.5, an IC50 [2] of 54.3 µM and an EC50 [3] of 12 µM.
With `Cc1cc2c(cc1O)[C@]1(C)CCC(=O)C(C)(C)[C@H]1C=C2` the selectivity ratio [1] was 3.4, the IC50 [2] was 86.5 µM and the EC50 [3] was 25.5 µM.
Molecule `COc1cc2c(cc1C)CC[C@@H]1C(C)(C)[C@@]3(O)CC[C@@]21CO3` has a selectivity ratio [1] of 45, an IC50 [2] of 297 µM and an EC50 [3] of 6.6 µM.
Molecule `Cc1cc2c(cc1O)[C@]1(C)CC[C@H](O)C(C)(C)[C@H]1C=C2` has a selectivity ratio [1] of 9.8, an IC50 [2] of 54.9 µM and an EC50 [3] of 5.6 µM.
Molecule `COc1cc2c(cc1CO)C=C[C@@H]1C(C)(C)[C@H](O)CC[C@@]21C` has a selectivity ratio [1] of 4.6, an IC50 [2] of 125 µM and an EC50 [3] of 27.4 µM.
`Cc1cc2c(cc1O)[C@]1(C)CCC(=O)C(C)(C)[C@H]1[C@H](O)C2` gave a selectivity ratio [1] of 5.5, an IC50 [2] of 292 µM and an EC50 [3] of 52.8 µM.
For `C=C[C@]1(C)C=C2CC[C@H]3C(C)(C)[C@H](O)CC[C@]3(C)[C@H]2C[C@@H]1O`, the selectivity ratio [1] was 3.2, the IC50 [2] was 167 µM and the EC50 [3] was 52.7 µM.
With `C=CCc1ccc(O)c(-c2ccc(O)c(CC=C)c2)c1` [HONOKIOL] the selectivity ratio [1] was 6.2 and the EC50 [3] was 9.4 µM.
For `COc1cc2c(cc1C)C=C[C@@H]1C(C)(C)C(=O)CC[C@@]21C`, the selectivity ratio [1] was 1.7, the IC50 [2] was 81.8 µM and the EC50 [3] was 47.3 µM.
